The source made the active and inactive calls. The rule behind the calls is not given here.
Key:
[1] = biological target: Protein arginine N-methyltransferase 5 (Mus musculus) (UniProt Q8CIG8); experiment: Inhibition of PRMT5 in mouse oligodendrocyte progenitor cells assessed as decrease in expression of P53-responsive genes ((Mdm2, Cdkn1a, Perp) in presence of 100 uM KAT inhibitor Butyrolactone-3 after 48 hrs by qRT-PCR analysis; type: cell-based; settings: Oligodendrocyte progenitor cell
[2] = biological target: Protein arginine N-methyltransferase 5 (Mus musculus) (UniProt Q8CIG8); experiment: Inhibition of PRMT5 in mouse oligodendrocyte progenitor cells assessed as increase in levels of H4K5Ac incubated for 24 to 72 hrs by immunoreactivity based analysis; settings: Oligodendrocyte progenitor cell, time 24-72 hrs
Method in brief: (§1)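 Primary OPCs in growth-factor-free chemically defined medium, treated with DMSO or inhibitor over a time course. Fixed cells immunostained for H4R3me2s or H4K5ac. Nuclear pixel intensity measured by confocal imaging in an average of 395 cells per condition, three biological replicates.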

[3] = Effect on cell proliferation in mouse oligodendrocyte progenitor cells assessed as Ki67+/PDGFRalpha+ cell count measured after 12 to 48 hrs by immunoreactivity based assay; type: toxicity; settings: time 12-48 hrs
Method in brief: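 P7 mouse OPCs immunopanned for PDGFRα, kept proliferating in SATO medium with PDGF-AA and bFGF, then treated with inhibitor or DMSO. Cells fixed in 4% PFA and immunostained for PDGFRα and KI67. Double-positive (KI67+ PDGFRα+) cells counted by confocal imaging from three biological replicates.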

[4] = biological target: Protein arginine N-methyltransferase 5 (Mus musculus) (UniProt Q8CIG8); experiment: Inhibition of PRMT5 in Trp53-/- mouse oligodendrocyte progenitor cells assessed as reduction of the number of cleaved caspase--3-positive CNP+ cells in differentiating OPCs; type: cell-based; settings: Oligodendrocyte progenitor cell
Method in brief: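 Trp53−/− OPCs (Trp53fl/fl OPCs infected with Cre retrovirus) and Trp53fl/fl OPCs held in differentiating conditions (no growth factors, 60 nM T3) with or without 10 nM inhibitor. Immunostained for CNP and cleaved caspase-3 with DAPI. CNP+/DAPI+ ratio and cleaved caspase-3 intensity from three biological replicates, expressed relative to untreated cells of the same genotype.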

[5] = biological target: Protein arginine N-methyltransferase 5 (Mus musculus) (UniProt Q8CIG8); experiment: Inhibition of PRMT5 in Trp53fl/fl wild type mouse oligodendrocyte progenitor cells assessed as decreased in number of differentiating cells at 10 nM by cell count assay; type: cell-based
Method in brief: (§2)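 Primary OPCs from Trp53fl/fl mice (P7 immunopanning for PDGFRα), uninfected, alongside Cre-retrovirus-infected Trp53−/− counterparts. Cultured in SATO medium with PDGF-AA 10 ng/ml + bFGF 20 ng/ml (proliferating) or without growth factors + T3 60 nM (differentiating). Treated ± 10 nM inhibitor, DMSO controls. Cell counts averaged over three biological replicates.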

[6] = biological target: Protein arginine N-methyltransferase 5 (Mus musculus) (UniProt Q8CIG8); experiment: Inhibition of PRMT5 in mouse oligodendrocyte progenitor cells assessed as decrease in expression of P53-responsive genes ((Mdm2, Cdkn1a, Perp) after 48 hrs by qRT-PCR analysis; type: cell-based; settings: Oligodendrocyte progenitor cell
[7] = biological target: Protein arginine N-methyltransferase 5 (Mus musculus) (UniProt Q8CIG8); experiment: Inhibition of PRMT5 in mouse oligodendrocyte progenitor cells assessed as increase in levels of H4K5Ac at 10 nM incubated for 24 to 72 hrs by Western blot analysis; type: cell-based; settings: Oligodendrocyte progenitor cell, time 24-72 hrs
[8] = Effect on cell proliferation in Trp53fl/fl wild type mouse oligodendrocyte progenitor cells at 10 nM by cell count assay; type: toxicity, cell-based; settings: 0.01 µM; method in brief: as §2
[9] = biological target: Protein arginine N-methyltransferase 5 (Mus musculus) (UniProt Q8CIG8); experiment: Inhibition of PRMT5 in mouse oligodendrocyte progenitor cells assessed as decrease in levels of H4R3me2s at 10 nM incubated for 24 to 72 hrs by Western blot analysis; type: cell-based; settings: Oligodendrocyte progenitor cell, time 24-72 hrs
[10] = biological target: Protein arginine N-methyltransferase 5 (Mus musculus) (UniProt Q8CIG8); experiment: Inhibition of PRMT5 in mouse oligodendrocyte progenitor cells assessed as decrease in levels of H4R3me2s in presence of 100 uM KAT inhibitor Butyrolactone-3 after 24 to 48 hrs by immunoreactivity based analysis; settings: Oligodendrocyte progenitor cell, time 24-48 hrs
[11] = biological target: Protein arginine N-methyltransferase 5 (Mus musculus) (UniProt Q8CIG8); experiment: Inhibition of PRMT5 in mouse oligodendrocyte progenitor cells assessed as decrease in levels of H4R3me2s incubated for 24 to 72 hrs by immunoreactivity based analysis; settings: Oligodendrocyte progenitor cell, time 24-72 hrs; method in brief: as §1
[12] = biological target: Protein arginine N-methyltransferase 5 (Mus musculus) (UniProt Q8CIG8); experiment: Inhibition of PRMT5 in mouse oligodendrocyte progenitor cells assessed as decreased in number of differentiating cells in presence of 100 uM KAT inhibitor Butyrolactone-3 after 24 to 48 hrs by CNP and MBP staining based assay; settings: Oligodendrocyte progenitor cell, time 24-48 hrs
[13] = biological target: Protein arginine N-methyltransferase 5 (Mus musculus) (UniProt Q8CIG8); experiment: Inhibition of PRMT5 in mouse oligodendrocyte progenitor cells assessed as decreased in number of differentiating cells in presence of 0.2 uM KAT inhibitor NU-9056 after 24 to 48 hrs by CNP and MBP staining based assay; settings: Oligodendrocyte progenitor cell, time 24-48 hrs
[14] = biological target: Protein arginine N-methyltransferase 5 (Mus musculus) (UniProt Q8CIG8); experiment: Inhibition of PRMT5 in mouse oligodendrocyte progenitor cells assessed as decrease in expression of P53-responsive genes ((Mdm2, Cdkn1a, Perp) in presence of 0.2 uM KAT inhibitor NU-9056 after 48 hrs by qRT-PCR analysis; type: cell-based; settings: Oligodendrocyte progenitor cell
[15] = biological target: Protein arginine N-methyltransferase 5 (Mus musculus) (UniProt Q8CIG8); experiment: Inhibition of PRMT5 in mouse oligodendrocyte progenitor cells assessed as decrease in levels of H4R3me2s in presence of 0.2 uM KAT inhibitor NU-9056 after 24 to 48 hrs by immunoreactivity based analysis; settings: Oligodendrocyte progenitor cell, time 24-48 hrs
[16] = system: Oligodendrocyte progenitor cell; experiment: Inhibition of HDAC in mouse oligodendrocyte progenitor cells assessed as decreased in number of differentiating cells at 20 nM after 24 to 48 hrs by CNP and MBP staining based assay; settings: time 24-48 hrs

Chain of Protein arginine N-methyltransferase 5 (Mus musculus) (Q8CIG8 whole entry): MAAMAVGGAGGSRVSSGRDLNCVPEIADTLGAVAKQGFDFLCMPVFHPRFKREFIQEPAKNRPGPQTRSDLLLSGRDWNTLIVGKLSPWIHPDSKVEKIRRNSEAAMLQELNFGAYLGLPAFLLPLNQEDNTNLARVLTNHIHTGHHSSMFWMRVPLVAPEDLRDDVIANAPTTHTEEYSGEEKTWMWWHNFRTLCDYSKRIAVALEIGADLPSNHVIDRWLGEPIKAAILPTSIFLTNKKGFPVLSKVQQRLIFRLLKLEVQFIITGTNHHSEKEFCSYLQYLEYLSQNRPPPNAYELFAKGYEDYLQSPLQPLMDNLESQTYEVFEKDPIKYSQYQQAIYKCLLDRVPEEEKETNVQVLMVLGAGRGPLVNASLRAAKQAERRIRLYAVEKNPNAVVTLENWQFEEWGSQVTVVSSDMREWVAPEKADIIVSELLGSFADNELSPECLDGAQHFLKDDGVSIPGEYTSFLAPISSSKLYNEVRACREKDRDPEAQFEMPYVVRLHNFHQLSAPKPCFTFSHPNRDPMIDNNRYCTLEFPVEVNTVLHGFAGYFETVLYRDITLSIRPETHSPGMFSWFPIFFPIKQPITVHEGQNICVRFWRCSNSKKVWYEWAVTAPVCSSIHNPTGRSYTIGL

Compound | inhibition [1] | inhibition [2] | Activity [3] | inhibition [4] | inhibition [5] | inhibition [6] | inhibition [7] | Activity [8] | inhibition [9] | inhibition [10] | inhibition [11] | inhibition [12] | inhibition [13] | inhibition [14] | inhibition [15] | inhibition [16]
O=C(NC[C@H](O)CN1CCc2ccccc2C1)c1ccnc(NC2CCC2)c1 | inactive | Active | Non-Toxic | Active | Active | Active | Active | Toxic | Active | inactive | Active | inactive | inactive | inactive | inactive | –
CC(/C=C/C(=O)NO)=C\[C@@H](C)C(=O)c1ccc(N(C)C)cc1 | – | – | – | – | – | – | – | – | – | – | – | – | – | – | – | Active
